# Test results from PubChem BioAssay AID743257 (The Scripps Research Institute Molecular Screening Center, 2014).
# Among all 2,900 compounds or so, about 1,900 (66%) were called active. The set was probably picked from earlier hits. These entries were drawn from the full list. A number with no mark means an inactive call.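 Rule for the calls: active = mean inhibition across replicates above the hit cutoff set in the primary screen (cut at about 8.5% in these data); inactive = the rest.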
# Biological target: Disintegrin and metalloproteinase domain-containing protein 17 (Homo sapiens) (UniProt P78536)
# Assay: inhibition of human ADAM17 protease activity – biochemical, QFRET peptide cleavage, confirmation (AID 743257);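 note: 0% = DMSO wells and 100% = marimastat wells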
# Conditions: recombinant ADAM17, EDANS/DABCYL QFRET peptide cleavage; at 6.95 µM; hits give high values
# How it was run: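 Test system: human ADAM17 enzyme, FRET peptide cleavage; medium: 50 mM HEPES buffer, pH 7.5, with 0.01% Brij; incubation: 30 min preincubation plus 3 h reaction at 25 °C; measured by: fluorescence at ex 359 nm, em 460 nm; control set: DMSO and 1 µM marimastat control wells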
# Sequence of Disintegrin and metalloproteinase domain-containing protein 17 (Homo sapiens) (P78536 215-824 limits assumed): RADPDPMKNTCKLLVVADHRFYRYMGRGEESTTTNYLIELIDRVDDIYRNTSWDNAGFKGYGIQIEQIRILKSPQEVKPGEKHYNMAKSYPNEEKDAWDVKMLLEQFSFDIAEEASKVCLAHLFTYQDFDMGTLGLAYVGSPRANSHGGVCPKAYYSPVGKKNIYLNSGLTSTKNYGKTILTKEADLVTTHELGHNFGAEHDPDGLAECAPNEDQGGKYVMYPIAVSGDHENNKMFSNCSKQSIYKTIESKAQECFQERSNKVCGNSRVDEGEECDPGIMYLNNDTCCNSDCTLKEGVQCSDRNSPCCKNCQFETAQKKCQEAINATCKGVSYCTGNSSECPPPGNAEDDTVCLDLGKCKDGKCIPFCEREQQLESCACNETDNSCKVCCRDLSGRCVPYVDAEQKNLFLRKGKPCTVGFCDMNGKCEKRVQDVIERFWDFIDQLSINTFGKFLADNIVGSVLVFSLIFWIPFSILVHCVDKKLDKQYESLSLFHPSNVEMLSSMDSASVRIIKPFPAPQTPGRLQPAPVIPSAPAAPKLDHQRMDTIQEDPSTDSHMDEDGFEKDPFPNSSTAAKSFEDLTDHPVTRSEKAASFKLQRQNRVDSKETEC
row,Structure (SMILES),inhibition
1,CC(C)C(=O)Nc1cccc(NC(=S)NC(=O)C(c2ccccc2)c2ccccc2)c1,17.6% (active)
2,CC[C@@]12C(=O)N(c3ccccc3)C(=O)N1[C@H](c1ccc(Br)cc1)[C@@H]1C(=O)N(C(C)(C)C)C(=O)[C@@H]12,2.65%
3,COc1ccccc1C(=O)NCC(=O)OCC(=O)NNC(=O)c1ccc(Br)cc1,3.39%
4,Cc1cc(NC(=O)CN2C(=O)NC(CC(C)C)C2=O)no1 (stereo not given),15.1% (active)
5,C=C(C)COc1ccc(-c2n[nH]c(C)c2-c2ccccc2)c(O)c1,20.8% (active)
6,FC(F)(F)Oc1ccccc1C(c1nnnn1C1CCCCC1)N1CCN(C/C=C/c2ccccc2)CC1 (stereo not given),10.2% (active)
7,O=C(COC(=O)c1ccccc1)Nc1ccccc1Sc1ccccc1,10.7% (active)
8,O=C(Cc1ncc(C(F)(F)F)cc1Cl)Nc1cccc(Br)c1,5.32%
9,Cc1ccc(C)c(NC(=S)NNC(=S)Nc2ccc(C(C)C)cc2)c1,17.9% (active)
10,CCCN(CC(=O)NC(=O)NC1CCCCC1)CC(=O)Nc1cc(Cl)ccc1Cl,17.5% (active)
11,Cc1cc(C)cc(NC(=S)NCCc2c[nH]c3ccccc23)c1,8.25%
12,C=CC[C@H](CC(=O)N(CCO)Cc1ccccc1)C(=O)N[C@@H](COC(=O)[C@@H](CC=C)Cc1ccc(F)cc1)Cc1ccccc1,14.8% (active)
13,Cc1ccc(OCc2nnc(SC/C=C/c3ccccc3)n2Cc2ccco2)cc1,12.5% (active)
14,C=CC(COCc1ccccc1)N(CC(=O)OC)S(=O)(=O)c1cc(Br)ccc1OC (stereo not given),10.1% (active)
15,COc1cccc(CNc2nc(C(F)(F)F)nc3ccccc23)c1,7.14%
16,NS(=O)(=O)c1ccc(NC(=O)COC(=O)C2(c3ccc(F)cc3)CCCC2)cc1,14.4% (active)
17,Cc1ccc(Cn2nnc3c(=O)[nH]c(C4CCN(S(=O)(=O)/C=C/c5ccccc5)CC4)nc32)cc1,20.1% (active)
18,COc1ccc(S(=O)(=O)N2CCN(C(C)C(=O)Nc3ccc(C(C)C)cc3)CC2)cc1 (stereo not given),10.8% (active)
19,CC(C)(C)OC(=O)N1CCC(NC(=O)c2[nH]cnc2C(=O)N[C@@H](Cc2ccccc2)C(=O)OCc2ccccc2)CC1,22.4% (active)
20,CC1(C)C=Cc2c(ccc3c2OC[C@@H](c2ccc(O)cc2O)C3)O1,12.3% (active)
21,Cc1sc2nc(SCC(=O)c3ccc(O)c(O)c3)n(Cc3ccco3)c(=O)c2c1C,12.6% (active)
22,C=CCOc1ccccc1/C=N/NC(=O)Cc1ccccc1,2.48%
23,CC(=O)Nc1ccc(S(=O)(=O)N2CCN(CCCOc3cc(C)ccc3C)CC2)cc1,9.43% (active)
24,COc1ccc(C(=O)C2CCCN(S(=O)(=O)c3cccc(C)c3)C2)c(C)c1 (stereo not given),6.46%
25,COc1ccc(S(=O)(=O)Nc2ccc(O)c(Sc3nc4ccccc4s3)c2)cc1,10.7% (active)
26,CCOc1ccccc1C1CC(c2cccc(NS(C)(=O)=O)c2)=NN1C(=O)c1ccccc1 (stereo not given),3.69%
27,CCOC(=O)c1cccc(NC(=O)CN(C)S(=O)(=O)c2ccc(-c3cocn3)s2)c1,6.09%
28,COC(=O)c1c(C)[nH]c(C(=O)/C=C/c2ccc(Cl)cc2)c1C,-5.64%
29,Cc1ccc(OCCOCCOc2ccc(Br)cc2/C=N\NC(=O)c2ccncc2)cc1,16.2% (active)
30,O=C1[C@H]2[C@@H](c3ccc(C(F)(F)F)cc3)N[C@]3(CCCN(Cc4ccc(Br)cc4)C3=O)[C@H]2C(=O)N1Cc1ccccc1,19.6% (active)
